# From PubChem BioAssay
# DENV2 CPE rescue: DENV2-induced cell death inhibition | DENV2-infected cells, cytopathic effect rescue, plate reader | CPE inhibition, % at 9.99 µM | 350,000 tested, 1.7% active; in the data active means CPE inhibition above about 20%, passing the limit was not always enough; tested in BHK-21 cells;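 further: 0% = median of neutral control wells and 100% = median of positive control wells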
# SIRT5 inh: blocks human SIRT5 desuccinylation of peptide; 330,000 tested, 1.1% active; Purified SirT5, succinyl-peptide AMC, trypsin-coupled fluorescence; inhibition, % at 15 µM; in the data active means inhibition above about 15%
# Target sequence (Q9NXA8 whole entry, looked up): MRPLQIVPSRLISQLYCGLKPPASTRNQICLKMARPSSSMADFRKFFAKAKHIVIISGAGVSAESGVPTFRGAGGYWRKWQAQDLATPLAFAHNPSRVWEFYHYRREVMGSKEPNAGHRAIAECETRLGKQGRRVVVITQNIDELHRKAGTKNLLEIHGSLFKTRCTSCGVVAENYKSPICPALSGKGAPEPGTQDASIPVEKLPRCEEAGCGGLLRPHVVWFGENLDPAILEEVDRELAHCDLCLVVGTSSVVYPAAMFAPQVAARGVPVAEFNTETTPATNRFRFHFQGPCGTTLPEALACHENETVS
# E-selectin induc: E-selectin induction on HUVECs; P16581; HUVEC E-selectin immunofluorescence imaging; normalized: neutral wells 0, TNF-alpha wells 100; activation, % at 7.58 µM; 260,000 tested, 0.37% active; AID 686992;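 active means mean E-selectin-positive cell signal at least 10% of the positive control, reached in at least 60% of replicates, without over 20% cell loss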
#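 Read-out basis: % PE-positive cells; Test system: HUVEC primary endothelial cells; Technique: immunofluorescence imaging; Dosing: single-point compound dose.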
# Starred values were filed as active, the others as inactive; / = no result shown. Most compounds without a hit are left out; they make up all but 2.8% or so of the library.
SMILES,DENV2 CPE rescue,SIRT5 inh,E-selectin induc
O=C(N[C@H]1CC[C@@H](CCNC(=O)C2CCC2)O[C@H]1CO)c1ccncc1,-8,-1,0
COCC(=O)N(C)C[C@H]1Oc2cc(-c3ccc(F)cc3)ccc2S(=O)(=O)N([C@@H](C)CO)C[C@H]1C,-7,13,125*
CO[C@H]1CN(C)C(=O)c2cc(NC(=O)C3CCOCC3)ccc2OC[C@H](C)N(C(C)=O)C[C@@H]1C,-5,-9,0
COc1ccc(S(=O)(=O)Nc2ccc3c(c2)C(=O)N([C@H](C)CO)C[C@@H](C)[C@H](CN(C)CC2CC2)O3)cc1,9,0,0
C[C@@H]1CN([C@H](C)CO)S(=O)(=O)c2ccc(C#CCN(C)C)cc2O[C@H]1CN(C)Cc1ccc2c(c1)OCO2,-15,8,0
CCCC#Cc1cnc2c(c1)C(=O)N([C@@H](C)CO)C[C@H](C)[C@H](CN(C)C(=O)c1cccc(F)c1)O2,27*,-3,0
O=C(C[C@H]1C[C@@H]2c3cc(NC(=O)Nc4ccccc4F)ccc3O[C@@H]2[C@@H](CO)O1)NCc1ccc(Oc2ccccc2)cc1,-8,18*,0
O=C(c1cccc(-c2cccc3nccn23)c1)N1CCOCC1,33*,/,1
Cc1ccc(S(=O)(=O)N(C)C[C@H]2OCCCC[C@H](C)Oc3ccc(NC(=O)Nc4ccc(C(F)(F)F)cc4)cc3C(=O)N([C@H](C)CO)C[C@@H]2C)cc1,55*,4,/
C[C@H](CO)N1C[C@H](C)[C@H](CN(C)C(=O)c2ccc(F)cc2)Oc2cc(C3=CCCC3)ccc2S1(=O)=O,/,/,0
CCOc1ccc(-n2c(=S)sc3c(=O)n(-c4ccc(F)cc4)c(SCC(=O)O)nc32)cc1,-8,29*,0
COc1ccc(S(=O)(=O)N(C)C[C@@H]2Oc3ncc(-c4ccncc4)cc3C(=O)N([C@H](C)CO)C[C@H]2C)cc1,-1,6,0
CC(=O)NCCC(=O)Nc1cc(S(=O)(=O)N2CCCCC2)ccc1N1CCCCC1,-1,1,/
COc1ccc(OCC(O)CNC(=O)c2ccccc2)cc1 (stereo not drawn),4,/,77*
CO[C@H]1CN(C)C(=O)c2cc(NC(=O)c3ccc(-c4ccccc4)cc3)ccc2OC[C@H](C)NC[C@@H]1C,23*,7,0
COc1ccccc1-c1ccc2c(c1)O[C@@H](CN(C)S(=O)(=O)c1ccccc1)[C@@H](C)CN([C@H](C)CO)S2(=O)=O,2,4,2
CN(C)c1ccc(/C=C/C=N/Nc2nc(N3CCOCC3)nc(N3CCOCC3)n2)cc1,2,-3,63*
CCN1CCN(C(c2cccs2)C(C)NC(=S)Nc2cc(C)ccc2C)CC1 (stereo not drawn),-7,16*,0
C[C@@H]1CN([C@@H](C)CO)C(=O)c2cc(NC(=O)NC3CCCCC3)ccc2O[C@@H](C)CCCCO[C@@H]1CN(C)S(=O)(=O)c1ccc(F)cc1,-14,1,/
Cc1cc(NC(=O)c2ccc(F)cc2F)n(-c2nc3ccccc3[nH]2)n1,-1,0,/
C[C@H]1CN([C@@H](C)CO)C(=O)CCCn2nncc2CO[C@@H]1CN(C)S(=O)(=O)c1ccc2ccccc2c1,-4,-2,1
COc1ccc(NC(=O)Nc2ccc3c(c2)C(=O)N([C@@H](C)CO)C[C@@H](C)[C@H](CN(C)S(=O)(=O)c2ccc(F)cc2)OCCCC[C@@H](C)O3)cc1,-9,15*,/
CCOc1ccc(CN2CCCC(CO)(Cc3ccccc3F)C2)cc1 (stereo not drawn),8,-1,/
Cc1ccc(S(=O)(=O)N(C)C)cc1NC(=O)[C@H](Cc1ccccc1)N1C(=O)c2ccccc2C1=O,42*,/,/
COc1ccc(-c2ccc3c(c2)O[C@@H](CN(C)Cc2cccnc2)[C@@H](C)CN([C@H](C)CO)S3(=O)=O)cc1,-7,3,0
SMILES,DENV2 CPE rescue,SIRT5 inh,E-selectin induc
C[C@H]1CN([C@@H](C)CO)S(=O)(=O)c2ccc(C#CC3CC3)cc2O[C@@H]1CN(C)C(=O)c1cccnc1,4,1,0
CN(C)C(=O)c1ccc(-c2ccccc2[C@@H]2[C@@H](C#N)N(C(=O)C3CC3)[C@@H]2CO)cc1,40*,2,0
COc1ccc(OC)c(NC(=O)c2csc(Cl)c2OC)c1,-7,-4,38*
O=C(C[C@@H]1C[C@H]2c3cc(NC(=O)C4CCOCC4)ccc3O[C@H]2[C@H](CO)O1)NCc1ccc(Oc2ccccc2)cc1,-6,0,1
CC(=O)N(c1ccc2oc(=O)sc2c1)S(=O)(=O)c1cccc2cccnc12,2,-1,/
CCCNC(=O)C[C@@H]1C[C@H]2c3cc(NC(=O)CN(C)C)ccc3O[C@H]2[C@@H](CO)O1,65*,/,-1
CC(C)c1cc(-c2cc(C(=O)NCc3ccccc3)on2)nc(NCC2CC2)n1,-11,-4,0
O=C(NCC(c1cccs1)N1CCOCC1)C1CCN(S(=O)(=O)c2cccc(C(F)(F)F)c2)CC1 (stereo not drawn),-2,-6,/
COc1ccccc1NC(=O)N1CC[C@@H]2[C@H]1c1cc(-c3ccc(F)cc3)ccc1N(C)[C@H]2CO,2,2,-1
O=C(Cc1ccccn1)NCC[C@H]1CC[C@@H](NC(=O)Nc2ccccc2)[C@@H](CO)O1,-2,-1,0
COc1ccc(S(=O)(=O)N(C)C[C@@H]2OCCCC[C@@H](C)Oc3ccc(NS(=O)(=O)c4ccc(F)cc4)cc3C(=O)N([C@@H](C)CO)C[C@H]2C)cc1,-3,21*,0
C[C@H]1CN([C@@H](C)CO)C(=O)c2cccc(NS(=O)(=O)c3ccccc3)c2O[C@H]1CN(C)Cc1ccc(C(=O)O)cc1,-1,-4,0
C[C@@H]1CCCCO[C@@H](CN(C)S(=O)(=O)c2ccc(Cl)cc2)[C@H](C)CN([C@H](C)CO)C(=O)c2cc(NC(=O)Nc3ccc(F)cc3)ccc2O1,14,3,/
O=C(C[C@@H]1C=C[C@H](NC(=O)C2CC2)[C@@H](CO)O1)NCc1ccncc1,2,-7,0
N#Cc1ccc(NC(=O)c2cc(S(=O)(=O)N3CCOCC3)ccc2N2CCCC2)cc1,-10,4,6
C[C@@H]1CN([C@@H](C)CO)C(=O)c2cc(NC(=O)Nc3ccc(C(F)(F)F)cc3)ccc2O[C@H]1CN(C)Cc1ccc(C(=O)Nc2ccccc2N)cc1,6,4,4
CO[C@@H]1CN(C)C(=O)c2ccc(NC(=O)c3nc4ccccc4s3)cc2OC[C@@H](C)N(Cc2cncnc2)C[C@H]1C,-10,/,0
CS(=O)c1ccccc1O (stereo not drawn),10,-1,/
C[C@H](CO)N1C[C@H](C)[C@H](CN(C)C(=O)C2CCC2)Oc2ncc(C#Cc3cccc(F)c3)cc2C1=O,-2,2,2
CCc1ccc(N2CCN(CCNC(=O)Nc3ccc(OC)cc3)CC2)cc1,12,-2,/
O=C(NC[C@H]1[C@H](c2ccccc2)[C@H](CO)N1Cc1cccnc1)c1ccccn1,11,17*,0
CC(C)NC(=O)N1CC(=O)N2[C@@H](CO)[C@@H](c3ccc(C#CCN(C)C)cc3)[C@@H]2C1,11,0,0
Cc1ccc(C(=O)NC(=S)c2c(C)cc3ccccn23)cc1,85*,/,0
COc1ccc2c3c(n(C)c2c1)[C@@H](CO)N(Cc1ccc2c(c1)OCO2)CC31CCN(C(=O)C2CC2)CC1,20,/,0
O=C(NCC[C@H]1CC[C@H](NC(=O)C2CCC2)[C@@H](CO)O1)c1cc(Cl)cc(Cl)c1,-9,-2,0
